Data reported in ChEMBL document CHEMBL1800018, “Discovery of a series of imidazo[4,5-b]pyridines with dual activity at angiotensin II type 1 receptor and peroxisome proliferator-activated receptor-γ” (J Med Chem, 2011).
Activity calls are given as the source filed them. The calls are words filed in the database; no cut-off is given here.

Experiments:
[1] = AUC in ZDF rat at 10 mg/kg, po; format: ADME, organism-based; set-up: dose 10 mg/kg, route oral; settings: plasma
Procedure, shortened: (§1)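 Male ZDF rats; satellite animals outside the efficacy groups were given oral doses of 3, 10 or 100 mg/kg. Plasma Cmax and AUC were calculated from these animals.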

[2] = AUC in rat at 1 mg/kg, iv; format: ADME, organism-based; set-up: dose 1 mg/kg, route intravenous; settings: plasma
[3] = tested on: Rattus norvegicus; assay: Antidiabetic activity in ZDF rat assessed as adiponectin level at 3 mg/kg, po QD for 40 days (reference value: 11.9+/-1.5 ug/ml); format: functional
[4] = tested on: Rattus norvegicus; assay: Antidiabetic activity in ZDF rat assessed as body weight gain at 10 mg/kg, po QD for 40 days (reference value: 133+/-9 g); format: functional
Procedure, shortened: (§2)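 Male ZDF rats, starting at about 6 weeks old, were dosed orally once daily for 40 days in 1.5% CMC/0.2% Tween 20 suspension, n = 8/group. Body weight was followed over the study. Gain was calculated per animal from day 0 to day 40 and compared with vehicle and pioglitazone (3 mg/kg) groups. Data are mean ± SEM.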

[5] = tested on: Rattus norvegicus; assay: Antidiabetic activity in ZDF rat assessed as body weight gain at 0.1 mg/kg, po QD for 40 days (reference value: 133+/-9 g); format: functional; procedure, shortened: as §2
[6] = Cmax in ZDF rat at 10 mg/kg, po; format: ADME, organism-based; set-up: dose 10 mg/kg, route oral; settings: in vivo; procedure, shortened: as §1
[7] = tested on: Rattus norvegicus; assay: Antidiabetic activity in ZDF rat assessed as body weight gain at 100 mg/kg, po QD for 40 days relative to pioglitazone; format: functional; procedure, shortened: as §2
[8] = tested on: Rattus norvegicus; assay: Antidiabetic activity in ZDF rat assessed as body weight gain at 30 mg/kg, po QD for 40 days (reference value: 133+/-9 g); format: functional; procedure, shortened: as §2
[9] = tested on: Rattus norvegicus; assay: Antidiabetic activity in ZDF rat assessed as body weight gain at 3 mg/kg, po QD for 40 days (reference value: 133+/-9 g); format: functional; procedure, shortened: as §2
[10] = biological target: T1, Peroxisome proliferator-activated receptor alpha (Homo sapiens) (UniProt Q07869); assay: Transactivation of human PPARalpha
T1 sequence (whole entry): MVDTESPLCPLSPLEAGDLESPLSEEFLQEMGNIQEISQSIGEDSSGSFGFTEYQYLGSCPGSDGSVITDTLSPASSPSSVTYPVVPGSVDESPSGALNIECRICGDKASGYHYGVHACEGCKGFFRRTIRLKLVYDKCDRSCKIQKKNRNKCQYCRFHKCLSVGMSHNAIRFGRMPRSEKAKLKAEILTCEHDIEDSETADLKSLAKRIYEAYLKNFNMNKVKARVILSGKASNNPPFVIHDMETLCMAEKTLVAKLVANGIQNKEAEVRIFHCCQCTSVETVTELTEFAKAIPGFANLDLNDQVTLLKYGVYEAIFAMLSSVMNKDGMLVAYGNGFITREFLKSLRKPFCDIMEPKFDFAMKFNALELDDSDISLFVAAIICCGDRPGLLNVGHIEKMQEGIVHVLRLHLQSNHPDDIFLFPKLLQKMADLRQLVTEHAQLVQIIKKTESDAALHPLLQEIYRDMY

[11] = Oral bioavailability in rat at 5 mg/kg; format: ADME, organism-based; settings: in vivo
[12] = tested on: Rattus norvegicus; assay: Antidiabetic activity in ZDF rat assessed as body weight gain at 1 mg/kg, po QD for 40 days (reference value: 133+/-9 g); format: functional; procedure, shortened: as §2
[13] = Clearance in rat at 1 mg/kg, iv; format: ADME, organism-based; set-up: dose 1 mg/kg, route intravenous; settings: in vivo
[14] = Volume of distribution at steady state in rat at 1 mg/kg, iv; format: ADME, organism-based; set-up: dose 1 mg/kg, route intravenous; settings: in vivo, read-out: Vdss
[15] = tested on: Rattus norvegicus; assay: Antidiabetic activity in ZDF rat assessed as adiponectin level at 30 mg/kg, po QD for 40 days (reference value: 11.9+/-1.5 ug/ml); format: functional
[16] = tested on: Rattus norvegicus; assay: Antidiabetic activity in ZDF rat assessed as triglyceride level at 3 mg/kg, po QD for 40 days (reference value: 618+/-52 mg/dL); format: functional
[17] = Half life in rat at 1 mg/kg, iv; format: ADME, organism-based; set-up: dose 1 mg/kg, route intravenous; settings: in vivo
[18] = biological target: T2, Type-1 angiotensin II receptor (Homo sapiens, UniProt P30556); assay: Binding affinity to human Angiotensin receptor 1
T2 sequence (P30556 whole entry): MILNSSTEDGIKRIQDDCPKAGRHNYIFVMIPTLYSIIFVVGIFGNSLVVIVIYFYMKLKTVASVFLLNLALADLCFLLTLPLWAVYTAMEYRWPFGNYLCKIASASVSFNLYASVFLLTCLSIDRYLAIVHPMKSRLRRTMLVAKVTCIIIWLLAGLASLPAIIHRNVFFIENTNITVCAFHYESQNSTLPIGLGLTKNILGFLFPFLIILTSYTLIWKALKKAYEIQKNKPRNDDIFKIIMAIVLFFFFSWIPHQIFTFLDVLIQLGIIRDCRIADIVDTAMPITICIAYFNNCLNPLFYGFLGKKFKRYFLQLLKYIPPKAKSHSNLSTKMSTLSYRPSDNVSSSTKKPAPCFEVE
Procedure, shortened: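 Competition radioligand binding on human recombinant AT1 receptors, displacing [¹²⁵I]Tyr⁴-Sar¹,Ile⁸-angiotensin II.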

[19] = tested on: Rattus norvegicus; assay: Antihypertensive activity in po dosed SHR rat assessed as decrease in arterial blood pressure administered as single dose; format: functional, organism-based; settings: Artery
Procedure, shortened: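 SHR carried aortic radiotelemetry transmitters implanted under Telazol anesthesia and recovered for at least 1 week. Rats were randomized by 2 h baseline mean BP. Each received vehicle by oral gavage on Day 0 and a single drug dose (0.3–10 mg/kg) on Day 1, with BP followed 20 h each day. The change was taken as Day 1 minus Day 0, n = 8/group.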

[20] = tested on: Rattus norvegicus; assay: Antidiabetic activity in ZDF rat assessed as triglyceride level at 0.1 mg/kg, po QD for 40 days (reference value: 618+/-52 mg/dL); format: functional
[21] = tested on: Rattus norvegicus; assay: Antidiabetic activity in ZDF rat assessed as triglyceride level at 30 mg/kg, po QD for 40 days (reference value: 618+/-52 mg/dL); format: functional
[22] = Cmax in ZDF rat at 3 mg/kg, po; format: ADME, organism-based; set-up: dose 3 mg/kg, route oral; settings: in vivo; procedure, shortened: as §1
[23] = tested on: Rattus norvegicus; assay: Antidiabetic activity in ZDF rat assessed as blood glucose level at 100 mg/kg, po QD for 40 days (reference value: 771+/-60 mg/dL); format: functional
[24] = tested on: Rattus norvegicus; assay: Antidiabetic activity in ZDF rat assessed as blood glucose level at 3 mg/kg, po QD for 40 days (reference value: 771+/-60 mg/dL); format: functional
[25] = AUC in SHR rat at 1 mg/kg, po; format: ADME, organism-based; set-up: dose 1 mg/kg, route oral; settings: plasma
Procedure, shortened: (§3)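 SHR received a single oral dose of 1, 3 or 10 mg/kg. Systemic exposure was determined as plasma Cmax and AUC.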

[26] = Cmax in ZDF rat at 100 mg/kg, po; format: ADME, organism-based; set-up: dose 100 mg/kg, route oral; settings: in vivo; procedure, shortened: as §1
[27] = AUC in SHR rat at 10 mg/kg, po; format: ADME, organism-based; set-up: dose 10 mg/kg, route oral; settings: plasma; procedure, shortened: as §3
[28] = tested on: Rattus norvegicus; assay: Antidiabetic activity in ZDF rat assessed as triglyceride level at 1 mg/kg, po QD for 40 days (reference value: 618+/-52 mg/dL); format: functional
[29] = tested on: Rattus norvegicus; assay: Antidiabetic activity in ZDF rat assessed as adiponectin level at 0.1 mg/kg, po QD for 40 days (reference value: 11.9+/-1.5 ug/ml); format: functional
[30] = AUC in rat at 5 mg/kg, po; format: ADME, organism-based; set-up: dose 5 mg/kg, route oral; settings: plasma

- AUC [1]: 28000 ng·h/mL
- AUC [2]: 1220 ng·h/mL
- Cmax [6]: 2730 ng/mL
- Activity [10]: inactive
- bioavailability [11]: 80%
- clearance [13]: 14 mL/min/kg
- Vd [14]: 2.9 L/kg
- half-life [17]: 2.1 h
- Ki [18]: 0.69 nM
- Cmax [22]: 267 ng/mL
- AUC [25]: 320 ng·h/mL
- Cmax [26]: 177000 ng/mL
- AUC [27]: 6830 ng·h/mL
- AUC [30]: 4950 ng·h/mL
Compound: CCc1nc2c(C)cc(CC(C)C)nc2n1[C@H]1CCc2cc(-c3ccccc3-c3nnn[nH]3)ccc21
- Activity [3]: 11.4 µg/mL
- Activity [4]: 200 g
- Activity [5]: 128 g
- Activity [7]: 51%
- Activity [8]: 202 g
- Activity [9]: 159 g
- Activity [12]: 150 g
- Activity [15]: 24.3 µg/mL
- Activity [16]: 734 mg/dL
- Activity [19]: Active
- Activity [20]: 559 mg/dL
- Activity [21]: 288 mg/dL
- Activity [23]: 116 mg/dL
- Activity [24]: 520 mg/dL
- Activity [28]: 725 mg/dL
- Activity [29]: 9.9 µg/mL
